Several values for one entry are separate records, joined by “and”; a condition that tells them apart may be missing. Equal entries are not always repeated.
Legend:
[1] = DPPH free radical scavenging; details: for DPPH radical scavenging % inhibition: at 100 μg/mL; for DPPH radical scavenging IC50: concentrations 100, 50, 25, 10 μg/mL, graphical method
Method in brief: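 DPPH (3.92 mg per 100 mL of 82% methanol) was combined with test compound at final 100, 50, 25 or 10 μg/mL and incubated 1 h at 25 °C in the dark. Absorbance at 517 nm. Scavenging % = […]. Triplicate, ascorbic acid positive control, IC50 obtained graphically.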

[2] = biological target: calf intestinal alkaline phosphatase (CIAP) (Bos taurus, UniProt P19111); assay: Calf intestinal alkaline phosphatase inhibition assay; type: biochemical
Sequence of calf intestinal alkaline phosphatase (CIAP) (P19111 20-533): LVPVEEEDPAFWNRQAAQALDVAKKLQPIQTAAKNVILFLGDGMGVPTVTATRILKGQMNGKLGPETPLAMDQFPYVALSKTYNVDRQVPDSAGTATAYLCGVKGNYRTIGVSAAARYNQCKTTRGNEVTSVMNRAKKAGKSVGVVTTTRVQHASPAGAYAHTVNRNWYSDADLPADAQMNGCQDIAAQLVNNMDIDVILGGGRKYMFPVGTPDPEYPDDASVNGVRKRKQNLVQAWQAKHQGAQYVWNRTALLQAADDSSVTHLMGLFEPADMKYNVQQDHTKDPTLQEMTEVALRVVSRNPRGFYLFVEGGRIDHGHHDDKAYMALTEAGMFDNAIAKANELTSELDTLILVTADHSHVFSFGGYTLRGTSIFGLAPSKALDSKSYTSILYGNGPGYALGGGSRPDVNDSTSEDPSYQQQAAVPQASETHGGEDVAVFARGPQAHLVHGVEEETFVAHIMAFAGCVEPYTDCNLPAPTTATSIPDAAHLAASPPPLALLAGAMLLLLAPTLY

Row | alkaline phosphatase inhibitory activity (in words) [2] | DPPH radical scavenging IC50 [1] | Molecule | DPPH radical scavenging % inhibition [1]
1 | no inhibition |  | 4-(2-Hydroxyphenyl)-6-(3-methoxyphenyl)-3,4,6,7-tetrahydro-1H-pyrrolo[3,4-d]pyrimidine-2,5-dione [4k] | less than 50%
2 | no inhibition | 0.75 µg/mL | O=C1NC2=C(C(=O)N(c3nc4ccccc4[nH]3)C2)C(c2ccccc2O)N1 (stereo not shown) [4g, 6-(1H-Benzo[d]imidazol-2-yl)-4-(2-hydroxyphenyl)-3,4,6,7-tetrahydro-1H-pyrrolo[3,4-d]pyrimidine-2,5-dione] | 80% and 70–80%
3 | low activities | 2.45 µg/mL | COc1ccc(N2CC3=C(C2=O)C(c2ccccc2O)NC(=O)N3)cc1 (stereo not shown) [4j, 4-(2-Hydroxyphenyl)-6-(4-methoxyphenyl)-3,4,6,7-tetrahydro-1H-pyrrolo[3,4-d]pyrimidine-2,5-dione] | 
4 | moderate activity | 1.72 µg/mL | 4-(2-Hydroxyphenyl)-6-(2-nitrophenyl)-3,4,6,7-tetrahydro-1H-pyrrolo[3,4-d]pyrimidine-2,5-dione [4h] | approximately 70%
5 |  | 2.731 µg/mL and 2.73 µg/mL | CCCCCCCCN1CC2=C(C1=O)C(c1ccccc1O)NC(=O)N2 (stereo not shown) [4b, 4-(2-Hydroxyphenyl)-6-octyl-3,4,6,7-tetrahydro-1H-pyrrolo[3,4-d]pyrimidine-2,5-dione] | 
6 | no inhibition |  | O=C1NC2=C(C(=O)N(Cc3ccc(Cl)cc3)C2)C(c2ccccc2O)N1 (stereo not shown) [4c, 6-(4-Chlorobenzyl)-4-(2-hydroxyphenyl)-3,4,6,7-tetrahydro-1H-pyrrolo[3,4-d]pyrimidine-2,5-dione] | less than 50%
7 | good activity |  | 4-(2-Hydroxyphenyl)-6-(2-methoxyphenyl)-3,4,6,7-tetrahydro-1H-pyrrolo[3,4-d]pyrimidine-2,5-dione [4i] | less than 50%
8 | low activities | 0.48 µg/mL | O=C1NC2=C(C(=O)N(c3ccc(F)cc3)C2)C(c2ccccc2O)N1 (stereo not shown) [4f, 6-(4-Fluorophenyl)-4-(2-hydroxyphenyl)-3,4,6,7-tetrahydro-1H-pyrrolo[3,4-d]pyrimidine-2,5-dione] | highest percent of inhibition

The remaining lines, values behind:

Row | Molecule | alkaline phosphatase inhibitory activity (in words) [2] | DPPH radical scavenging IC50 [1] | DPPH radical scavenging % inhibition [1]
9 | O=C1NC2=C(C(=O)N(Cc3ccc(F)cc3)C2)C(c2ccccc2O)N1 (stereo not shown) [4d, 6-(4-Fluorobenzyl)-4-(2-hydroxyphenyl)-3,4,6,7-tetrahydro-1H-pyrrolo[3,4-d]pyrimidine-2,5-dione] |  |  | less than 50%
10 | O=C1NC2=C(C(=O)N(Cc3ccc(F)cc3)C2)C(c2ccc(O)cc2)N1 (stereo not shown) [3d, 6-(4-Fluorobenzyl)-4-(4-hydroxyphenyl)-3,4,6,7-tetrahydro-1H-pyrrolo[3,4-d]pyrimidine-2,5-dione] |  |  | less than 50%
11 | 4-(4-Hydroxyphenyl)-6-(3-methoxyphenyl)-3,4,6,7-tetrahydro-1H-pyrrolo[3,4-d]pyrimidine-2,5-dione [3i] | no inhibition |  | less than 50%
12 | CCCCCCCCN1CC2=C(C1=O)C(c1ccc(O)cc1)NC(=O)N2 (stereo not shown) [3b, 4-(4-Hydroxyphenyl)-6-octyl-3,4,6,7-tetrahydro-1H-pyrrolo[3,4-d]pyrimidine-2,5-dione] |  | 2.6 µg/mL | 
13 | O=C1NC2=C(C(=O)N(c3ccc(F)cc3)C2)C(c2ccc(O)cc2)N1 (stereo not shown) [3f, 6-(4-Fluorophenyl)-4-(4-hydroxyphenyl)-3,4,6,7-tetrahydro-1H-pyrrolo[3,4-d]pyrimidine-2,5-dione] |  | 2.86 µg/mL | 
14 | O=C1O[C@H]([C@@H](O)CO)C(O)=C1O [ascorbic acid, reference compound] |  | 0.25 µg/mL | 97%
15 | O=C1NC2=C(C(=O)N(c3ccc(Cl)cc3)C2)C(c2ccccc2O)N1 (stereo not shown) [4e, 6-(4-Chlorophenyl)-4-(2-hydroxyphenyl)-3,4,6,7-tetrahydro-1H-pyrrolo[3,4-d]pyrimidine-2,5-dione] |  |  | 60%
16 | O=C1NC2=C(C(=O)N(Cc3ccccc3)C2)C(c2ccccc2O)N1 (stereo not shown) [4a, 6-Benzyl-4-(2-hydroxyphenyl)-3,4,6,7-tetrahydro-1H-pyrrolo[3,4-d]pyrimidine-2,5-dione] |  |  | less than 50%
17 | 6-(4-Hydroxyphenyl)-6-(2-nitrophenyl)-3,4,6,7-tetrahydro-1H-pyrrolo[3,4-d]pyrimidine-2,5-dione [3h] | moderate activity | 2.61 µg/mL | about 60%
18 | COc1ccc(N2CC3=C(C2=O)C(c2ccc(O)cc2)NC(=O)N3)cc1 (stereo not shown) [3j, 4-(4-Hydroxyphenyl)-6-(4-methoxyphenyl)-3,4,6,7-tetrahydro-1H-pyrrolo[3,4-d]pyrimidine-2,5-dione] |  | 2.48 µg/mL | 
19 | 4-(4-Hydroxyphenyl)-6-(2-methoxyphenyl)-3,4,6,7-tetrahydro-1H-pyrrolo[3,4-d]pyrimidine-2,5-dione [3k] | low activities |  | less than 50%
20 | O=C1NC2=C(C(=O)N(Cc3ccccc3)C2)C(c2ccc(O)cc2)N1 (stereo not shown) [3a, 6-Benzyl-4-(4-hydroxyphenyl)-3,4,6,7-tetrahydro-1H-pyrrolo[3,4-d]pyrimidine-2,5-dione] | no inhibition | 2.61 µg/mL | about 60%
21 | O=C1NC2=C(C(=O)N(Cc3ccc(Cl)cc3)C2)C(c2ccc(O)cc2)N1 (stereo not shown) [3c, 6-(4-Chlorobenzyl)-4-(4-hydroxyphenyl)-3,4,6,7-tetrahydro-1H-pyrrolo[3,4-d]pyrimidine-2,5-dione] | low activities |  | less than 50%
22 | O=C1NC2=C(C(=O)N(c3nc4ccccc4[nH]3)C2)C(c2ccc(O)cc2)N1 (stereo not shown) [3g, 6-(1H-Benzo[d]imidazol-2-yl)-4-(4-hydroxyphenyl)-3,4,6,7-tetrahydro-1H-pyrrolo[3,4-d]pyrimidine-2,5-dione] |  | 1.85 µg/mL | 
